{"source": "paper PMC10407628", "about": "(Computational and Structural Biotechnology Journal, 2023)", "key": {"FITC-Bmf BH3": {"target": "FITC-Bmf BH3", "experiment": "fluorescence polarisation"}, "FITC-Bim BH3": {"target": "FITC-Bim BH3", "experiment": "fluorescence polarisation"}, "Mcl-1 (Mcl-1ΔN170ΔC23)": {"target": "Mcl-1 (Mcl-1ΔN170ΔC23) (Homo sapiens, UniProt Q07820)", "sequence (Q07820 171-327 limits assumed, stated change not applied)": "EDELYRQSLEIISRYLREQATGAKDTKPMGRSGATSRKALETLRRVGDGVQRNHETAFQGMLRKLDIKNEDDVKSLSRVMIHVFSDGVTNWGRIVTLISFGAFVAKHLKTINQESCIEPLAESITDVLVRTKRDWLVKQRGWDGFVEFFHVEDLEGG", "experiment": "Fluorescence polarization assay", "assay_type": "binding", "procedure,_shortened": "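Human Mcl-1ΔN170ΔC23 was expressed His-SUMO-tagged in E. coli Rosetta BL21(DE3), Ni-purified, ULP1-cleaved, then SEC-purified. Protein was serially diluted in 20 mM Tris pH 8.0, 50 mM NaCl with FITC-labelled BH3 peptide (10 nM), shaken 1 min, and incubated 10 min at room temperature in the dark. Polarization (mP) was read in at least three replicates, and Kd was obtained by sigmoidal dose-response nonlinear regression.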"}, "Bcl-xLΔC25ΔLoop": {"target": "Bcl-xLΔC25ΔLoop (human, UniProt Q07817-1 1-208, removes the unstructured loop between residues 46–82)", "experiment": "crystal structure"}, "Bcl-2ΔC32ΔLoop": {"target": "T1, Bcl-2ΔC32ΔLoop (human, UniProt P10415;Q07817)", "T1 chain": "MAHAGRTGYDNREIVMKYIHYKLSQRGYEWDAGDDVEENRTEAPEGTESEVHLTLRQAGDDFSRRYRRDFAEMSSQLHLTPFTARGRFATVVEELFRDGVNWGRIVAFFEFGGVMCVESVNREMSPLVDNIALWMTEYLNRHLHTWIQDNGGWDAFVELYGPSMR", "experiment": "crystal structure"}, "R146A Bcl-2": {"target": "R146A Bcl-2 (human, UniProt P10415 1-207, R146A)", "sequence (P10415 1-207 R146A)": "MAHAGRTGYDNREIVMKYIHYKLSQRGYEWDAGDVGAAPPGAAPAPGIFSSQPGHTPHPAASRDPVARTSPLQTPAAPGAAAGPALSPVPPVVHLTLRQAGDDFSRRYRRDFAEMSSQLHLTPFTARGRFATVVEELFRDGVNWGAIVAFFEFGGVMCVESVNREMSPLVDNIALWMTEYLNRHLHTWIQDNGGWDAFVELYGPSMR", "experiment": "fluorescence polarisation"}, "R139A Bcl-xL": {"target": "R139A Bcl-xL (human, UniProt Q07817-1 1-208, R139A)", "experiment": "fluorescence polarisation"}, "Bcl-2ΔC32": {"target": "Bcl-2ΔC32 (human, UniProt P10415 1-207)", "experiment": "fluorescence polarisation"}, "Bcl-xLΔC25": {"target": "Bcl-xLΔC25 (human, UniProt Q07817-1 1-208)", "experiment": "fluorescence polarisation"}}, "note": "Ends that are not written are not given here. Peptide text beside a SMILES is read from it. * marks the point of attachment. FITC = O=C1OC2(c3ccc(O)cc3Oc3cc(O)ccc32)c2ccc(NC(=S)*)cc21"}
{"molecule": "Mcl-1 with Ala-227 substituted by Asp (from UniProt Q07820 171-327) (domain or fragment)", "values": [{"measurement": "Kd", "setting": "FITC-Bmf BH3", "value": 49, "unit": "nM"}]}
{"molecule": "Mcl-1ΔN170ΔC23 (from UniProt Q07820 171-327) (domain or fragment)", "values": [{"measurement": "Kd", "setting": "FITC-Bim BH3", "value": 5.8, "unit": "nM"}, {"measurement": "Kd", "setting": "FITC-Bmf BH3", "value": 185, "unit": "nM"}]}
{"molecule": "CC[C@H](C)[C@H](NC(=O)[C@H](CS)NC(=O)[C@H](CCC(N)=O)NC(=O)[C@H](CC(C)C)NC(=O)[C@H](CCCCN)NC(=O)[C@H](CCCNC(=N)N)NC(=O)[C@H](C)NC(=O)[C@@H](NC(=O)[C@H](CCC(N)=O)NC(=O)[C@@H](NC(=O)[C@H](CCC(=O)O)NC(=O)[C@H](C)NC(=O)[C@H](CCC(N)=O)NC(=O)[C@H](Cc1c[nH]cn1)NC(=S)Nc1ccc2c(c1)C(=O)OC21c2ccc(O)cc2Oc2cc(O)ccc21)C(C)C)[C@@H](C)CC)C(=O)N[C@@H](C)C(=O)N[C@@H](CC(=O)O)C(=O)N[C@@H](CCC(N)=O)C(=O)N[C@@H](Cc1ccccc1)C(=O)N[C@@H](Cc1c[nH]cn1)C(=O)N[C@@H](CCCNC(=N)N)C(=O)N[C@@H](CC(C)C)C(=O)N[C@@H](Cc1c[nH]cn1)C(=O)N[C@H](C(=O)N[C@@H](CCC(N)=O)C(=O)N[C@@H](CCC(N)=O)C(=O)O)C(C)C", "note": "[FITC-Bmf BH3] ({FITC}-HQAEVQIARKLQCIADQFHRLHVQQ-OH)", "values": [{"measurement": "Kd", "setting": "Mcl-1 (Mcl-1ΔN170ΔC23)", "value": 185, "unit": "nM"}]}
{"molecule": "HQAEVQIARKLQCIADQFHRLHVQQ", "note": "[25-mer Bmf BH3 peptide]", "values": [{"measurement": "binding result", "setting": "Bcl-xLΔC25ΔLoop", "value": "binds"}]}
{"molecule": "EVQIARKLQCIADQFHRLHVQ", "note": "[21-mer Bmf BH3 peptide]", "values": [{"measurement": "binding result", "setting": "Bcl-2ΔC32ΔLoop", "value": "binds"}]}
{"molecule": "{FITC}-HQAEVQIARKLQCIADQFHRLHVQQ", "note": "[FITC-Bmf BH3]", "values": [{"measurement": "Kd", "setting": "R146A Bcl-2", "value": 623, "unit": "nM"}, {"measurement": "Kd", "setting": "R139A Bcl-xL", "value": 1240, "unit": "nM"}, {"measurement": "Kd", "setting": "Bcl-2ΔC32", "value": "5.2 ± 0.3", "unit": "nM"}, {"measurement": "Kd", "setting": "Bcl-xLΔC25", "value": "5.1 ± 0.4", "unit": "nM"}]}
